Laboratory results from ChEMBL document CHEMBL1649546, “Extended-spectrum properties of CMY-30, a Val211Gly mutant of CMY-2 cephalosporinase” (Antimicrob Agents Chemother, 2009).
In brackets after ≈: the same amount, converted by molar mass. Activity calls are given as the source filed them. The calls are words filed in the database; no cut-off is given here.

Legend:
Escherichia coli [1] = experiment: Antibacterial activity against 5 x 10^5 CFU/ml CMY-30 producing Escherichia coli MC4100 harboring plasmid AC-cmy30 by microdilution method; format: functional
Summary of the method: (§1)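 Broth microdilution MIC in Mueller-Hinton broth with an inoculum of 5 × 10^5 CFU/ml. Isogenic E. coli MC4100 strains (vector control or carrying CMY-2 or CMY-30) were tested in parallel.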

Escherichia coli [2] = experiment: Antibacterial activity against 5 x 10^5 CFU/ml CMY-2 producing Escherichia coli MC4100 harboring plasmid AC-cmy2 by microdilution method; format: functional; summary of the method: as §1
[3] = Inhibition of Escherichia coli MC4100 Beta-Lactamase CMY-30 using cephalothin as reporter substrate
[4] = (§2) Inhibition of Escherichia coli MC4100 Beta-Lactamase CMY-2 using cephalothin as reporter substrate
Escherichia coli [5] = experiment: Antibacterial activity against 5 x 10^5 CFU/ml Escherichia coli MC4100 harboring plasmid ACYC184 by microdilution method; format: functional; summary of the method: as §1
Escherichia coli [6] = experiment: Antibacterial activity against 5 x 10^5 CFU/ml CMY-2 producing Escherichia coli MC4100 harboring plasmid AC-cmy2 by microdilution method in presence of 2 ug/ml clavulanic acid; format: functional
Summary of the method: (§3)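 Broth microdilution MIC in Mueller-Hinton broth with an inoculum of 5 × 10^5 CFU/ml. Clavulanic acid was held at a fixed 2 μg/ml. Isogenic E. coli MC4100 strains (vector control or carrying CMY-2 or CMY-30) were tested in parallel.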

Escherichia coli [7] = experiment: Antibacterial activity against 5 x 10^5 CFU/ml Escherichia coli MC4100 harboring plasmid ACYC184 by microdilution method in presence of 2 ug/ml clavulanic acid; format: functional; summary of the method: as §3
Escherichia coli [8] = experiment: Antibacterial activity against 5 x 10^5 CFU/ml CMY-30 producing Escherichia coli MC4100 harboring plasmid AC-cmy30 by microdilution method in presence of 2 ug/ml clavulanic acid; format: functional; summary of the method: as §3
Escherichia coli [9] = experiment: Inhibition of Escherichia coli DH5alpha beta-lactamase CMY-2 assessed as aztreonam hydrolysis
Summary of the method: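 Agar bioassay on MH agar seeded with E. coli DH5α indicator (10^5 CFU/ml), with 30 μg aztreonam disks. Purified cephalosporinase (700 ng in 10 μl phosphate buffer) was applied near each disk. Plates were incubated 18 h at 35°C and read for distortion of the inhibition zone against control disks.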

Escherichia coli [10] = experiment: Ratio of Kcat to Km for Escherichia coli MC4100 Beta-Lactamase CMY-30 harboring Val211?Gly211 mutation
Summary of the method: (§4)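 Enzyme source was E. coli MC4100 carrying high-copy plasmids pB-cmy30 or pB-cmy2. Enzyme was released by sonication in 20 mM Tris, pH 7.4, then purified by Q- and S-Sepharose ion exchange to >95% purity by SDS-PAGE. Values are means of four independent measurements. For some β-lactams, Km was obtained as Ki using cephalothin as reporter substrate.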

Escherichia coli [11] = experiment: Activity of Escherichia coli MC4100 Beta-Lactamase CMY-2
Summary of the method: (§5)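 CMY-2 purified from E. coli MC4100 carrying high-copy plasmid pB-cmy2. Cells in 20 mM Tris pH 7.4 sonicated, then Q- and S-Sepharose ion exchange, >95% pure by SDS-PAGE. Kinetic constants are means of four independent measurements. For some β-lactams Km was determined as Ki with cephalothin as reporter substrate.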

Escherichia coli [12] = experiment: Activity of Escherichia coli MC4100 Beta-Lactamase CMY-30 harboring Val211?Gly211 mutation; summary of the method: as §4
Escherichia coli [13] = experiment: Ratio of Kcat to Km for Escherichia coli MC4100 Beta-Lactamase CMY-2; summary of the method: as §5
Escherichia coli [14] = experiment: as §2
Escherichia coli [15] = experiment: Antibacterial activity against 5 x 10^5 CFU/ml CMY-30 producing Escherichia coli MC4100 harboring plasmid AC-cmy30 by microdilution method in presence of 4 ug/ml Tazobactam; format: functional
Summary of the method: (§6)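 Broth microdilution MICs in Mueller-Hinton broth, inoculum 5 × 10^5 CFU/ml. Isogenic E. coli MC4100 strains carrying CMY-30, CMY-2 or no CMY gene were tested in parallel. Tazobactam was held at a fixed 4 μg/ml.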

Escherichia coli [16] = experiment: Antibacterial activity against 5 x 10^5 CFU/ml Escherichia coli MC4100 harboring plasmid ACYC184 by microdilution method in presence of 4 ug/ml Tazobactam; format: functional; summary of the method: as §6
Escherichia coli [17] = experiment: Antibacterial activity against 5 x 10^5 CFU/ml CMY-2 producing Escherichia coli MC4100 harboring plasmid AC-cmy2 by microdilution method in presence of 4 ug/ml Tazobactam; format: functional; summary of the method: as §6

| Compound | MIC (Escherichia coli [1]) | MIC (Escherichia coli [2]) | Ki [3] | Ki [4] | MIC (Escherichia coli [5]) | kcat/Km (Escherichia coli [10]) | kcat (Escherichia coli [11]) | kcat (Escherichia coli [12]) | kcat/Km (Escherichia coli [13]) | other results |
| --- | --- | --- | --- | --- | --- | --- | --- | --- | --- | --- |
| CO/N=C(\C(=O)N[C@@H]1C(=O)N2C(C(=O)[O-])=C(C[N+]3(C)CCCC3)CS[C@H]12)c1csc(N)n1 | 0.25 µg/mL (≈ 0.52 µM) | 0.25 µg/mL (≈ 0.52 µM) |  |  |  |  |  |  |  |  |
| C[C@]1(/C=C\C#N)[C@H](C(=O)O)N2C(=O)C[C@H]2S1(=O)=O |  |  | 200 nM | 100 nM |  |  |  |  |  |  |
| CC1(C)S[C@@H]2[C@H](NC(=O)[C@H](N)c3ccc(O)cc3)C(=O)N2[C@H]1C(=O)O [AMOXICILLIN] | > 512 µg/mL | > 512 µg/mL |  |  | 4 µg/mL (≈ 10.9 µM) |  |  |  |  | MIC (Escherichia coli [6]): > 512 µg/mL; MIC (Escherichia coli [7]): 4 µg/mL; MIC (Escherichia coli [8]): > 512 µg/mL |
| C[C@H]1[C@H](NC(=O)/C(=N\OC(C)(C)C(=O)O)c2csc(N)n2)C(=O)N1S(=O)(=O)O [AZTREONAM] | 128 µg/mL (≈ 294 µM) | 16 µg/mL (≈ 36.7 µM) | 17 nM | 2.1 nM |  |  |  |  |  | Activity (Escherichia coli [9]): Active |
| N[C@@H](C(=O)N[C@@H]1C(=O)N2C(C(=O)O)=C(Cl)CS[C@H]12)c1ccccc1 [CEFACLOR ANHYDROUS] | > 512 µg/mL | > 512 µg/mL |  |  | 2 µg/mL (≈ 5.44 µM) |  |  |  |  |  |
| CO/N=C(\C(=O)N[C@@H]1C(=O)N2C(C(=O)O)=C(COC(C)=O)CS[C@H]12)c1csc(N)n1 [CEFOTAXIME] | 256 µg/mL (≈ 562 µM) | 16 µg/mL (≈ 35.1 µM) | 300 nM | 5 nM | 0.12 µg/mL (≈ 0.263 µM) | 5.7e+06 M⁻¹ s⁻¹ | < 0.01 s⁻¹ | 1.7 s⁻¹ | < 2e+06 M⁻¹ s⁻¹ |  |
| CO[C@@]1(NC(=O)Cc2cccs2)C(=O)N2C(C(=O)O)=C(COC(N)=O)CS[C@@H]21 [CEFOXITIN] | > 512 µg/mL | > 512 µg/mL | 170 nM | 150 nM | 2 µg/mL (≈ 4.68 µM) | 1.6e+06 M⁻¹ s⁻¹ | 0.35 s⁻¹ | 0.28 s⁻¹ | 2.3e+06 M⁻¹ s⁻¹ |  |
| CC(C)(O/N=C(\C(=O)N[C@@H]1C(=O)N2C(C(=O)[O-])=C(C[n+]3ccccc3)CS[C@H]12)c1csc(N)n1)C(=O)O [CEFTAZIDIME] | > 512 µg/mL | 128 µg/mL (≈ 234 µM) | 140 nM | 20 nM | 0.25 µg/mL (≈ 0.457 µM) | 2.9e+06 M⁻¹ s⁻¹ | 0.01 s⁻¹ | 0.4 s⁻¹ | 500000 M⁻¹ s⁻¹ |  |
| CO/N=C(\C(=O)N[C@@H]1C(=O)N2C(C(=O)O)=C(COC(N)=O)CS[C@H]12)c1ccco1 [CEFUROXIME] | > 512 µg/mL | > 512 µg/mL |  |  | 2 µg/mL (≈ 4.71 µM) |  |  |  |  |  |
| CC(=O)OCC1=C(C(=O)O)N2C(=O)[C@@H](NC(=O)Cc3cccs3)[C@H]2SC1 [CEPHALOTHIN] | > 512 µg/mL | > 512 µg/mL |  |  | 2 µg/mL (≈ 5.04 µM) | 1e+07 M⁻¹ s⁻¹ | 267 s⁻¹ | 256 s⁻¹ | 1.6e+07 M⁻¹ s⁻¹ | Km (Escherichia coli [11]): 17 µM; Km (Escherichia coli [12]): 26 µM |
| Cc1onc(-c2ccccc2Cl)c1C(=O)N[C@@H]1C(=O)N2[C@@H]1SC(C)(C)[C@@H]2C(=O)O [CLOXACILLIN] |  |  | 2.3 nM | 0.2 nM |  |  |  |  |  |  |
| CC1(C)S[C@@H]2[C@H](NC(=O)Cc3ccccc3)C(=O)N2[C@H]1C(=O)O [PENICILLIN G] |  |  | 600 nM |  |  | 3.8e+07 M⁻¹ s⁻¹ | 24 s⁻¹ | 23 s⁻¹ | 4e+07 M⁻¹ s⁻¹ | Km (Escherichia coli [14]): 0.6 µM |
| CCN1CCN(C(=O)N[C@@H](C(=O)N[C@@H]2C(=O)N3[C@@H]2SC(C)(C)[C@@H]3C(=O)O)c2ccccc2)C(=O)C1=O [PIPERACILLIN] | 64 µg/mL (≈ 124 µM) | 128 µg/mL (≈ 247 µM) |  |  | 0.5 µg/mL (≈ 0.966 µM) |  |  |  |  | MIC (Escherichia coli [15]): 16 µg/mL; MIC (Escherichia coli [16]): 0.5 µg/mL; MIC (Escherichia coli [17]): 16 µg/mL |
| C[C@]1(Cn2ccnn2)[C@H](C(=O)O)N2C(=O)C[C@H]2S1(=O)=O [TAZOBACTAM] |  |  | > 1000 nM | 800 nM |  |  |  |  |  |  |
| CC1(C)S[C@@H]2[C@H](NC(=O)[C@H](C(=O)O)c3ccsc3)C(=O)N2[C@H]1C(=O)O [TICARCILLIN] | > 512 µg/mL | > 512 µg/mL |  |  | 2 µg/mL (≈ 5.2 µM) |  |  |  |  | MIC (Escherichia coli [6]): > 512 µg/mL; MIC (Escherichia coli [7]): 1 µg/mL; MIC (Escherichia coli [8]): > 512 µg/mL |
